According to ChEMBL document CHEMBL4152203, “Antiproliferative hydrogen sulfide releasing evodiamine derivatives and their apoptosis inducing properties” (Eur J Med Chem, 2018):

Assays:
PBMC = assay: Antiproliferative activity against human PBMC cells after 72 hrs by MTT assay; format: cell-based
Outline: (§1)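 Cells seeded and pre-incubated 24 h at 37 °C, 5% CO2, then exposed to compounds for 72 h. MTT (5 mg/mL stock) added for 4 h, formazan dissolved in DMSO for 10 min at room temperature, absorbance read at 570 nm. 0.1% DMSO as negative and 5-FU as positive reference. IC50 derived from inhibition ratios; mean ± SD of three independent experiments.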

MCF7 = assay: Antiproliferative activity against human MCF7 cells after 72 hrs by MTT assay; format: functional, cell-based; conditions: MCF7, 72 h; outline: as §1
Bel-7402 = assay: Antiproliferative activity against human Bel7402 cells after 72 hrs by MTT assay; format: functional, cell-based; conditions: Bel-7402, 72 h; outline: as §1
Caco-2 = assay: Antiproliferative activity against human Caco2 cells after 72 hrs by MTT assay; format: functional, cell-based; conditions: Caco-2, 72 h; outline: as §1
HL-60 = assay: Antiproliferative activity against human HL60 cells after 72 hrs by MTT assay; format: functional, cell-based; conditions: HL-60, 72 h; outline: as §1
SGC-7901 = assay: Antiproliferative activity against human SGC7901 cells after 72 hrs by MTT assay; format: functional, cell-based; conditions: SGC-7901, 72 h; outline: as §1

SMILES: CN1c2ccccc2C(=O)N2CCc3c(n(CC(=O)Oc4ccc(-c5cc(=S)ss5)cc4)c4ccccc34)C21 (stereo not drawn)
- IC50 (PBMC): > 100 µM
- IC50 (MCF7): 47.5 µM
- IC50 (Bel-7402): 25.8 µM
- IC50 (Caco-2): 22.9 µM
- IC50 (HL-60): > 50 µM
- IC50 (SGC-7901): 26.8 µM

SMILES: CN1c2ccccc2C(=O)N2CCc3c(n(CC(=O)OCCOc4ccc(-c5cc(=S)ss5)cc4)c4ccccc34)C21 (stereo not drawn)
- IC50 (PBMC): > 100 µM
- IC50 (MCF7): 38.4 µM
- IC50 (Bel-7402): 26.8 µM
- IC50 (Caco-2): 6.35 µM
- IC50 (HL-60): 1.92 µM
- IC50 (SGC-7901): 32.9 µM

SMILES: CN1c2ccccc2C(=O)N2CCc3c(n(CCCCC(=O)OCCOc4ccc(-c5cc(=S)ss5)cc4)c4ccccc34)C21 (stereo not drawn)
- IC50 (PBMC): > 100 µM
- IC50 (MCF7): 29.7 µM
- IC50 (Bel-7402): 41.4 µM
- IC50 (Caco-2): 4.22 µM
- IC50 (HL-60): 2.09 µM
- IC50 (SGC-7901): 43.6 µM

SMILES: CN1c2ccccc2C(=O)N2CCc3c(n(CCCCCCOC(=O)CCCCC4CCSS4)c4ccccc34)C21 (stereo not drawn)
- IC50 (PBMC): > 100 µM
- IC50 (MCF7): 28 µM
- IC50 (Bel-7402): 22.1 µM
- IC50 (Caco-2): 4.88 µM
- IC50 (HL-60): 3.49 µM
- IC50 (SGC-7901): 35.7 µM

SMILES: CN1c2ccccc2C(=O)N2CCc3c(n(CCCC(=O)OCCCCOc4ccc(-c5cc(=S)ss5)cc4)c4ccccc34)C21 (stereo not drawn)
- IC50 (PBMC): > 100 µM
- IC50 (MCF7): 29.1 µM
- IC50 (Bel-7402): 45 µM
- IC50 (Caco-2): 3.87 µM
- IC50 (HL-60): 0.7 µM
- IC50 (SGC-7901): > 50 µM

SMILES: CN1c2ccccc2C(=O)N2CCc3c(n(CCCOCCCOC(=O)CCCCC4CCSS4)c4ccccc34)C21 (stereo not drawn)
- IC50 (PBMC): > 100 µM
- IC50 (MCF7): 22.4 µM
- IC50 (Bel-7402): > 50 µM
- IC50 (Caco-2): 5.14 µM
- IC50 (HL-60): 9.38 µM
- IC50 (SGC-7901): 31 µM

SMILES: CN1c2ccccc2C(=O)N2CCc3c(n(CCCOC(=O)CCCCC4CCSS4)c4ccccc34)C21 (stereo not drawn)
- IC50 (PBMC): > 100 µM
- IC50 (MCF7): 39.7 µM
- IC50 (Bel-7402): > 50 µM
- IC50 (Caco-2): 2.84 µM
- IC50 (HL-60): 2.09 µM
- IC50 (SGC-7901): > 50 µM

SMILES: CN1c2ccccc2C(=O)N2CCc3c([nH]c4ccccc34)C21 (stereo not drawn)
- IC50 (PBMC): 21 µM
- IC50 (MCF7): 28.5 µM
- IC50 (Bel-7402): 1.19 µM
- IC50 (Caco-2): 2.73 µM
- IC50 (HL-60): 1.36 µM
- IC50 (SGC-7901): 6.93 µM

SMILES: Oc1ccc(-c2cc(=S)ss2)cc1
- IC50 (PBMC): > 100 µM
- IC50 (MCF7): > 50 µM
- IC50 (Bel-7402): > 50 µM
- IC50 (Caco-2): 35.5 µM
- IC50 (HL-60): 25.9 µM
- IC50 (SGC-7901): > 50 µM

SMILES: CN1c2ccccc2C(=O)N2CCc3c(n(CCCC(=O)Oc4ccc(-c5cc(=S)ss5)cc4)c4ccccc34)C21 (stereo not drawn)
- IC50 (PBMC): > 100 µM
- IC50 (MCF7): > 50 µM
- IC50 (Bel-7402): > 50 µM
- IC50 (Caco-2): 4.08 µM
- IC50 (HL-60): 14.1 µM
- IC50 (SGC-7901): > 50 µM

SMILES: CN1c2ccccc2C(=O)N2CCc3c(n(CCCC(=O)OCCOc4ccc(-c5cc(=S)ss5)cc4)c4ccccc34)C21 (stereo not drawn)
- IC50 (PBMC): > 100 µM
- IC50 (MCF7): 40.2 µM
- IC50 (Bel-7402): 45.2 µM
- IC50 (Caco-2): 4.18 µM
- IC50 (HL-60): 1.03 µM
- IC50 (SGC-7901): 47.4 µM

SMILES: O=c1[nH]cc(F)c(=O)[nH]1 [FLUOROURACIL]
- IC50 (MCF7): 26.9 µM
- IC50 (Bel-7402): 19 µM
- IC50 (Caco-2): 38.8 µM
- IC50 (HL-60): 3.46 µM
- IC50 (SGC-7901): 19.8 µM

SMILES: CN1c2ccccc2C(=O)N2CCc3c(n(CCCCC(=O)OCCCOc4ccc(-c5cc(=S)ss5)cc4)c4ccccc34)C21 (stereo not drawn)
- IC50 (PBMC): > 100 µM
- IC50 (MCF7): > 50 µM
- IC50 (Bel-7402): 30.5 µM
- IC50 (Caco-2): 3.05 µM
- IC50 (HL-60): 0.99 µM
- IC50 (SGC-7901): > 50 µM

SMILES: CN1c2ccccc2C(=O)N2CCc3c(n(CC(=O)OCCCCOc4ccc(-c5cc(=S)ss5)cc4)c4ccccc34)C21 (stereo not drawn)
- IC50 (PBMC): > 100 µM
- IC50 (MCF7): > 50 µM
- IC50 (Bel-7402): > 50 µM
- IC50 (Caco-2): 4.34 µM
- IC50 (HL-60): 0.83 µM
- IC50 (SGC-7901): > 50 µM

SMILES: CN1c2ccccc2C(=O)N2CCc3c(n(CCOC(=O)CCCCC4CCSS4)c4ccccc34)C21 (stereo not drawn)
- IC50 (PBMC): > 100 µM
- IC50 (MCF7): 9.47 µM
- IC50 (Bel-7402): 20.5 µM
- IC50 (Caco-2): 3.18 µM
- IC50 (HL-60): 0.97 µM
- IC50 (SGC-7901): > 50 µM

SMILES: O=C(O)CCCCC1CCSS1 (stereo not drawn) [LIPOIC ACID, ALPHA]
- IC50 (PBMC): > 100 µM
- IC50 (MCF7): > 50 µM
- IC50 (Bel-7402): > 50 µM
- IC50 (Caco-2): 14.3 µM
- IC50 (HL-60): 16.4 µM
- IC50 (SGC-7901): > 50 µM

SMILES: CN1c2ccccc2C(=O)N2CCc3c(n(CCCCC(=O)Oc4ccc(-c5cc(=S)ss5)cc4)c4ccccc34)C21 (stereo not drawn)
- IC50 (PBMC): > 100 µM
- IC50 (MCF7): 48.7 µM
- IC50 (Bel-7402): > 50 µM
- IC50 (Caco-2): 38.1 µM
- IC50 (HL-60): > 50 µM
- IC50 (SGC-7901): 30.2 µM

SMILES: CN1c2ccccc2C(=O)N2CCc3c(n(CCCC(=O)OCCCOc4ccc(-c5cc(=S)ss5)cc4)c4ccccc34)C21 (stereo not drawn)
- IC50 (PBMC): > 100 µM
- IC50 (MCF7): > 50 µM
- IC50 (Bel-7402): > 50 µM
- IC50 (Caco-2): 2.81 µM
- IC50 (HL-60): 1.04 µM
- IC50 (SGC-7901): > 50 µM

SMILES: CN1c2ccccc2C(=O)N2CCc3c(n(CC(=O)OCCCOc4ccc(-c5cc(=S)ss5)cc4)c4ccccc34)C21 (stereo not drawn)
- IC50 (PBMC): > 100 µM
- IC50 (MCF7): 27.9 µM
- IC50 (Bel-7402): 34.2 µM
- IC50 (Caco-2): 5.1 µM
- IC50 (HL-60): 2.74 µM
- IC50 (SGC-7901): 24.7 µM
